Assay results taken from ChEMBL document CHEMBL1124475, “The thieno[3,2-c]pyridine and furo[3,2-c]pyridine rings: new pharmacophores with potential antipsychotic activity” (J Med Chem, 1989).
pIC50: −log10 of the molar value. The source made the active and inactive calls. The calls are words filed in the database; no cut-off is given here.

Experiments:
[1] = biological target: T1, 5-hydroxytryptamine receptor 1A (Rattus norvegicus, UniProt P19327); test: Ability to bind at serotonin 5-hydroxytryptamine 1A receptors of rat hippocampus by displacing [3H]8-OH-DPAT; format: tissue-based
T1 sequence (P19327 whole entry): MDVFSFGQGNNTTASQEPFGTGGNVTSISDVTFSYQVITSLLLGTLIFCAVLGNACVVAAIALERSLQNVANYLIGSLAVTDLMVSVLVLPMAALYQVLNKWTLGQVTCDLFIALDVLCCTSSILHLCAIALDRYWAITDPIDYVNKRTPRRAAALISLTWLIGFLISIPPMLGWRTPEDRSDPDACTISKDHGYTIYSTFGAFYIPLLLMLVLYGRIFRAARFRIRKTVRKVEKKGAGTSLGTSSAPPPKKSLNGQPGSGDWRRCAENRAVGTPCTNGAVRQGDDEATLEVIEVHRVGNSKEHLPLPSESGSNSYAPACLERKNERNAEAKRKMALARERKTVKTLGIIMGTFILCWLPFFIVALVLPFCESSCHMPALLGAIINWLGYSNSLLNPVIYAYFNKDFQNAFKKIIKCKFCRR
Summary of the method: (§1)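 Rat receptor radioligand displacement, five test-ligand concentrations used to calculate IC50, each assay in duplicate. Some compounds determined four times (in duplicate), with mean IC50 reported.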

[2] = biological target: Serotonin 1 (5-HT1) receptor (Rattus norvegicus, UniProt P28564+P30940+P19327+P28565); test: Ability to bind at 5-hydroxytryptamine 1 receptor of rat hippocampus by displacing [3H]5-HT; format: tissue-based; summary of the method: as §1
D(2) dopamine receptor [3] = biological target: T2, D(2) dopamine receptor (Rattus norvegicus, UniProt P61169); test: Ability to bind at Dopamine receptor D2 of rat corpus striatum by displacing [3H]spiperone; summary of the method: as §1
T2 sequence (P61169 whole entry): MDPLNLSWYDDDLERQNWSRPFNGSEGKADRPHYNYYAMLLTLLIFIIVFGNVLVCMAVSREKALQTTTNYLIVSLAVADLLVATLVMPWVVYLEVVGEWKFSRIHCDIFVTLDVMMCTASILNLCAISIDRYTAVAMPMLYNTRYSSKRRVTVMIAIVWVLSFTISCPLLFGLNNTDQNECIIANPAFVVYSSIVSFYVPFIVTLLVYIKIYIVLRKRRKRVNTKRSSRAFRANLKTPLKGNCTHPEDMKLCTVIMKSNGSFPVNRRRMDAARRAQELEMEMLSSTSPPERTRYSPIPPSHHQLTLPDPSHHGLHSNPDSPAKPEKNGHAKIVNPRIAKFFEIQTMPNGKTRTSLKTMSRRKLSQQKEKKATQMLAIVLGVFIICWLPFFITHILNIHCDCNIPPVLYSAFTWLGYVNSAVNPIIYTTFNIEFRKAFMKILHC

Mus musculus = test: Blockade of apomorphine-induced climbing in mice when administered perorally; IA Inactive; format: functional, organism-based
Summary of the method: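 Male mice habituated 30 min in individual cages, then dosed orally (distilled H2O or 0.5% Methocel suspension, 10 mL/kg) or vehicle. Apomorphine 1.5 mg/kg sc given 30 min later. Climbing scored at 10, 20, 30 min post-apomorphine. At least five animals per dose, maximum 100 mg/kg.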

Rattus norvegicus [4] = test: Blockade of apomorphine-induced stereotypy in rats when administered perorally; format: functional; settings: po
Rattus norvegicus [5] = test: Induction of catalepsy in rats when administered perorally and maximum dose examined was 4 times the ED50 value established in CAR; Inactive; format: functional, organism-based
Rattus norvegicus [6] = test: Conditioned avoidance response (CAR) when administered perorally; format: functional; settings: po
[7] = biological target: T3, Serotonin 2 (5-HT2) receptor (Rattus norvegicus, UniProt P30994+P08909+P14842); test: Ability to bind at serotonin 5-hydroxytryptamine 2 receptors of rat cortex by displacing [3H]spiperone
[8] = biological target: T4, Adrenergic receptor alpha-1 (Rattus norvegicus, UniProt P15823+P23944+P43140); test: Ability to bind at alpha-1 adrenergic receptor by displacing [3H]WB-4101; format: protein assay; summary of the method: as §1
T4 sequence (P15823 whole entry): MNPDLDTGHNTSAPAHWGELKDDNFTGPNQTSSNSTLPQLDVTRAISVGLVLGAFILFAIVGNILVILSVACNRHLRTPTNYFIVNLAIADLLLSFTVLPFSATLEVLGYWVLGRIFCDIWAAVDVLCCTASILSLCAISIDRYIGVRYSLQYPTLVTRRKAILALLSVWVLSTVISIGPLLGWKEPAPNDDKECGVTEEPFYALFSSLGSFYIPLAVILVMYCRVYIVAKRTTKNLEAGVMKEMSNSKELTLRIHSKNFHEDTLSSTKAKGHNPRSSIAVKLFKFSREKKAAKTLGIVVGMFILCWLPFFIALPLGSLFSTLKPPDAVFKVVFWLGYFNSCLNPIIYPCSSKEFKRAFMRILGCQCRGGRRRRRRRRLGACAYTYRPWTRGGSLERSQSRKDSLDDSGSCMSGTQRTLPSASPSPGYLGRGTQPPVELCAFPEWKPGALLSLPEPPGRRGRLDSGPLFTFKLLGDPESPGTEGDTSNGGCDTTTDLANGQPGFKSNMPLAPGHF
T4 sequence (P23944 whole entry): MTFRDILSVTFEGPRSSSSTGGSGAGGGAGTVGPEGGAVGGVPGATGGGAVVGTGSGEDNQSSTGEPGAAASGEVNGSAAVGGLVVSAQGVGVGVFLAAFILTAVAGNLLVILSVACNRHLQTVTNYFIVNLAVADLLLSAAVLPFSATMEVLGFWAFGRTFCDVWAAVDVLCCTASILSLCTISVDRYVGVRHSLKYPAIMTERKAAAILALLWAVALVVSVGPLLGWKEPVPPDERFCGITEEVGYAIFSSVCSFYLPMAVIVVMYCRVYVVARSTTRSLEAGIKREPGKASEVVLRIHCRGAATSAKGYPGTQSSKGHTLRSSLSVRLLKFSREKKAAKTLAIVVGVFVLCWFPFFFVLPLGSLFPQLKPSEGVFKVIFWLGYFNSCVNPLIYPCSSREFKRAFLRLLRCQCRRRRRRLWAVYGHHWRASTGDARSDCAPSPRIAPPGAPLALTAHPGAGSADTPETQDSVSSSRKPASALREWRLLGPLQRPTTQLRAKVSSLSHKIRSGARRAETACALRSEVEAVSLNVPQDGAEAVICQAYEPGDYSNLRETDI
T4 sequence (P43140 whole entry): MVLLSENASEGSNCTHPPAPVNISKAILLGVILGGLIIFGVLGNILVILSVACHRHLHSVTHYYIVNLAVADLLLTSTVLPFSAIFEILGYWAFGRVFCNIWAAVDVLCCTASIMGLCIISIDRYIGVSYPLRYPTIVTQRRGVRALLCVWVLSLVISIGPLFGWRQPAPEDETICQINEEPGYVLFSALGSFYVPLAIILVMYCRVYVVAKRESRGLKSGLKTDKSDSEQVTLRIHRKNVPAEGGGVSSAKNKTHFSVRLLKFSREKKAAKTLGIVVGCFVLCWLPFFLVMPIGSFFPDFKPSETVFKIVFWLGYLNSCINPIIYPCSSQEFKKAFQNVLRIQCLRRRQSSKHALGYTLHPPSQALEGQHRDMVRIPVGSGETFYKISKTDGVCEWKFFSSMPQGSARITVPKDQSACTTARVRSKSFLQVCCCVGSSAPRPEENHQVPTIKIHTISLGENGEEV

[9] = biological target: T4, Adrenergic receptor alpha-1; test: Ability to bind at Alpha-1 adrenergic receptor by displacing [3H]WB-4101; format: protein assay
D(2) dopamine receptor [10] = biological target: T2, D(2) dopamine receptor; test: Ability to bind at dopamine receptor D2 of rat corpus striatum by displacing [3H]spiperone
[11] = biological target: T3, Serotonin 2 (5-HT2) receptor; test: Ability to bind at 5-hydroxytryptamine 2 receptor of rat cortex by displacing [3H]spiperone
[12] = biological target: T1, 5-hydroxytryptamine receptor 1A; test: Ability to bind at 5-hydroxytryptamine 1A receptor of rat hippocampus by displacing [3H]8-OH-DPAT; format: tissue-based; summary of the method: as §1
Rattus norvegicus [13] = test: Blockade of Sidman-avoidance activity in rats when administered perorally; format: functional
Summary of the method: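 Rats trained in once-daily Sidman sessions until stable; non-learners after 3 days replaced. Twelve rats dosed 30 min before session. Each rat compared with mean of its previous three drug-free days by paired t test. Testing continued to minimally effective dose; maximum usually 100 mg/kg. MED is mean over 12 animals.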

Row | pIC50 [1] | IC50 [2] | pIC50 (D(2) dopamine receptor [3]) | IC50 [7] | pIC50 (D(2) dopamine receptor [10]) | SMILES | ED50 (Rattus norvegicus [6]) | further results
1 | 8.89 | 8.8 nM | 6.18 | 4.2 nM | – | CC1CC(=O)N(CCCCN2CCN(c3nccc4sccc34)CC2)C(=O)C1.Cl | 2.9 mg/kg | MED50 (Mus musculus): inactive; ED50 (Rattus norvegicus [4]): 39.5 mg/kg; ED50 (Rattus norvegicus [5]): inactive
2 | 8.31 | – | 6.15 | – | – | Cc1cc2c(N3CCN(CCCCN4C(=O)CC(C)(C)CC4=O)CC3)nccc2o1.Cl | 13.8 mg/kg | –
3 | – | – | < 6.00 | – | – | Cl.Cn1ccc2c(N3CCN(CCCCN4C(=O)CC(C)(C)CC4=O)CC3)nccc21 | 67.2 mg/kg | –
4 | 9.17 | 2.3 nM | 6.49 | 5.7 nM | – | Cl.O=C1c2ccccc2S(=O)(=O)N1CCCCN1CCN(c2nccc3sccc23)CC1 | > 62.5 mg/kg | IC50 [8]: 1.2 nM
5 | – | 3.7 nM | 6.64 | 70.9 nM | – | CC1(C)CC(=O)N(CCCCN2CCN(c3nccc4sc(Br)cc34)CC2)C(=O)C1.Cl | 65.3 mg/kg | IC50 [8]: 27.2 nM
6 | – | – | – | – | 6.48 | Cl.O=C1SC2(CCCC2)C(=O)N1CCCCN1CCN(c2nccc3occc23)CC1 | 9.2 mg/kg | IC50 [9]: 23.5 nM
7 | – | 25.3 nM | – | – | 6.36 | Cl.O=C1SC2(CCCC2)C(=O)N1CCCCN1CCN(c2nccc3sc(Br)cc23)CC1 | > 100 mg/kg | IC50 [11]: 116 nM
8 | 7.91 | – | 6.47 | 55.2 nM | – | Cl.OC(CCCN1CCN(c2nccc3occc23)CC1)c1ccc(F)cc1 (configuration not stated) | 3.1 mg/kg | IC50 [8]: 23.8 nM
9 | 8.21 | – | – | – | – | Cc1cc2c(N3CCN(CCCC(O)c4ccc(F)cc4)CC3)nccc2o1.Cl (configuration not stated) | 23.2 mg/kg | –
10 | – | – | < 6.00 | – | – | Cl.O=C1CSCC(=O)N1CCCCN1CCN(c2nccc3occc23)CC1 | 35.8 mg/kg | –
11 | – | – | < 6.00 | – | – | Cl.Cn1ccc2c(N3CCN(CCCCN4C(=O)COCC4=O)CC3)nccc21 | > 100 mg/kg | –
12 | 8.94 | – | 6.22 | 6.7 nM | – | O=C1CSCC(=O)N1CCCCN1CCN(c2nccc3sccc23)CC1 | 31.9 mg/kg | IC50 [8]: 1.1 nM
13 | 8.57 | 5.3 nM | 6.51 | 2.8 nM | – | Cl.O=C1c2ccccc2C(=O)N1CCCCN1CCN(c2nccc3sccc23)CC1 | 38.9 mg/kg | IC50 [8]: 0.69 nM
14 | – | – | – | – | 6.12 | Cc1cc2c(N3CCN(CCCCN4C(=O)SC5(CCCC5)C4=O)CC3)nccc2o1.Cl | 28.4 mg/kg | pIC50 [12]: 8.66; IC50 [9]: 27.5 nM
15 | – | – | – | – | 6.29 | Cl.Cn1ccc2c(N3CCN(CCCCN4C(=O)SC5(CCCC5)C4=O)CC3)nccc21 | 59.5 mg/kg | pIC50 [12]: 6.61
16 | – | 3.6 nM | – | – | 6.55 | Cc1cc2c(N3CCN(CCCCN4C(=O)SC5(CCCC5)C4=O)CC3)nccc2s1.Cl | 35.4 mg/kg | IC50 [11]: 43.4 nM
17 | – | – | – | – | 6.20 | CC1(C)CC(=O)N(CCCCN2CCN(c3nccc4occc34)CC2)C(=O)C1.Cl | 4.2 mg/kg | pIC50 [12]: 8.06; IC50 [9]: 47 nM
18 | 8.60 | – | – | 19.1 nM | – | Cl.O=C1CCCC(=O)N1CCCCN1CCN(c2nccc3sccc23)CC1 | 5.4 mg/kg | MED50 (Mus musculus): inactive; ED50 (Rattus norvegicus [4]): 55.6 mg/kg; ED50 (Rattus norvegicus [5]): inactive; MED (Rattus norvegicus [13]; po): 20 mg/kg
19 | – | 8.1 nM | – | – | 7.05 | Cl.O=C1SC2(CCCC2)C(=O)N1CCCCN1CCN(c2nccc3sccc23)CC1 | 11.6 mg/kg | IC50 [9]: 30.5 nM; ED50 (Rattus norvegicus [4]): 35.2 mg/kg; MED50 (Rattus norvegicus [13]): 5 mg/kg; IC50 [11]: 3.9 nM
